The record followed here is PubChem BioAssay.

Activity calls are given as the source filed them.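 The calls were made as follows, unless noted: active = current rise at least 3 SD above the untreated control mean in each of two repeat wells; inactive = the rest.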

In experiment [1] the target is Potassium voltage-gated channel subfamily KQT member 1 (Homo sapiens) (UniProt P51787). Briefly: KCNQ1 activators by electrophysiology – IonWorks patch clamp, KCNQ1-CHO cells, orthogonal assay for KCNQ1 potentiator project, confirmation (AID 493184). The note with it: automated patch clamp current, at 10 µM. The method in brief:
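Read-out: Percent current increase versus pre-compound level | Assay system: CHO cells carrying KCNQ1 | Measured by: Automated perforated-patch electrophysiology | Medium: External bath solution at pH 7.4 | Dosing: One dose, 10 µM final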
(In patch-clamp work, channel activity is measured electrically.)

Experiment [2] concerns the target Potassium voltage-gated channel subfamily E member 1 (Homo sapiens) + Potassium voltage-gated channel subfamily KQT member 1 (Homo sapiens) (UniProt P15382+P51787). The experiment in a line: KCNQ1-E1 channel activation – thallium flux, CHO-K1 KCNQ1/E1 cells, selectivity assay for KCNQ1 potentiator project, confirmation (AID 493186;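 active = mean duplicate activation above the buffer control mean plus 5 SD of those controls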). As to conditions: FluxOR thallium flux, at 10 µM. The procedure, abridged: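 Test system: CHO-K1 cells with KCNQ1/E1; dosing: one test concentration; signal: FluxOR Tl+ flux fluorescence, kinetic read; incubation: 90-min dye loading then 20-min compound exposure, both at room temperature; read-out basis: percent of R-L3 effect over buffer; replication: duplicate wells per compound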

Potassium voltage-gated channel subfamily E member 1 (Homo sapiens) + Potassium voltage-gated channel subfamily KQT member 1 (Homo sapiens), sequence (P51787 whole entry, looked up): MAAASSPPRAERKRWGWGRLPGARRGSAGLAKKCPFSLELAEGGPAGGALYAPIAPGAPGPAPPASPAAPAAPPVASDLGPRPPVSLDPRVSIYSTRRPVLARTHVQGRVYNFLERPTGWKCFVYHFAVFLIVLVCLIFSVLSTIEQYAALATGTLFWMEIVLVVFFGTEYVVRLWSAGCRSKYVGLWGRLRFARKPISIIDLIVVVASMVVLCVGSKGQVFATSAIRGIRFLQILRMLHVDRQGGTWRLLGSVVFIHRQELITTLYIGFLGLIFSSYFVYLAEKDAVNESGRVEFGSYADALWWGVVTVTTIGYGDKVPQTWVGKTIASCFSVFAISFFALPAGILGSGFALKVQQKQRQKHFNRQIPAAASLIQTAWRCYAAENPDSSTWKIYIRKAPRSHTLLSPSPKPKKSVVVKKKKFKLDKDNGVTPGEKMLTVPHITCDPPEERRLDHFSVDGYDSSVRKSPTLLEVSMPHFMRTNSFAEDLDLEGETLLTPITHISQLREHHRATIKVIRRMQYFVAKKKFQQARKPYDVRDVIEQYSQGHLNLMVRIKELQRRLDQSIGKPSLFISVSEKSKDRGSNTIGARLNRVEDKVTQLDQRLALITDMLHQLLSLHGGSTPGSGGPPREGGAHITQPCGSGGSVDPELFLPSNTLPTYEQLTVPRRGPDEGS
Potassium voltage-gated channel subfamily KQT member 1 (Homo sapiens), sequence (P51787 whole entry, looked up): as above

Turning to `C=CCSc1nc2c(c(=O)[nH]c(=O)n2C)n1C/C=C(/C)Cl`, the outcome in experiment [1] and in experiment [2] was inactive. In the case of `O=C(O)c1ccc(Cl)cc1Nc1nc2cc(Cl)ccc2o1`, in experiment [1], the outcome was inactive.

In the case of `c1ccc(-c2nc(NCc3ccco3)c3ccccc3n2)cc1`, the result in experiment [1] was inactive. Still for that read-out and setting: as for `Cc1ccc(/C=C/C(=O)c2ccc(O)cc2)cc1`, the entry is “inactive”.

For `COc1cc(NS(=O)(=O)c2ccc3ccccc3c2)c2ncccc2c1`, the result in experiment [1] and in experiment [2] was inactive. Consider `Cc1nc2c3cc(Cl)ccc3n(CCN3CCCCC3)c2s1`, for which, in experiment [1], the outcome was inactive. Consider `Brc1ccccc1CN1CCN(Cc2c[nH]c3ccccc23)CC1`, for which the result in experiment [1] and in experiment [2] was inactive.

As to `CN(C)CC(CCC(CN(C)C)C(O)(c1ccccc1)c1ccccc1)C(O)(c1ccccc1)c1ccccc1` (stereo not given), the outcome in experiment [1] and in experiment [2] was inactive. Regarding `CC1=NN(c2ccccc2)C(=O)/C1=C/c1c(O)n(-c2ccc(F)c(Cl)c2)[nH]c1=O`, the result in experiment [1] was inactive.

As to `CC(=O)C1=C(S(=O)(=O)c2ccc(C)cc2)CS(=O)(=O)C1`, the result in experiment [1] was inactive.

As to `O=Cc1cc(N=Nc2ccccc2Cl)ccc1O`, in experiment [1], the outcome was inactive. As to `Cc1ccc(OCC(=O)NNC(=S)NC(=O)c2ccc(Br)o2)c(C)c1`, the outcome in experiment [1] was inactive.

Turning to `CCCc1nc2oc3c(NCCN(C)C)ncnc3c2c2c1CCCC2`, the outcome in experiment [1] and in experiment [2] was inactive. As to `Cc1cc(C)cc(N/C(N)=N/c2nc(C)cc(C)n2)c1`, the result in experiment [1] and in experiment [2] was inactive.

`Oc1c(Br)cc(Br)cc1C=Nc1ccc2[nH]ncc2c1`: in experiment [1], the outcome was inactive. Consider `CC(C1CC2CCC1C2)n1c(-c2cccs2)n[nH]c1=S` (stereo not given), for which the outcome in experiment [1] and in experiment [2] was inactive.

For the compound `S=c1[nH]nc(-c2cc3c(s2)-c2ccccc2CC3)o1`, the result in experiment [1] was inactive.

In the case of `Cc1cccc(/C=N/NC(=O)c2cc(Br)ccc2O)n1`, the outcome in experiment [1] was inactive.
